Test results: PubChem BioAssay
Activity calls are given as the source filed them.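 The calls were made as follows: active = current rise at least 3 SD above the untreated control mean in each of two repeat wells; inactive = the rest.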

What follows are compounds tested against Potassium voltage-gated channel subfamily KQT member 1 (Homo sapiens) (UniProt P51787) (assay: KCNQ1 activators by electrophysiology – IonWorks patch clamp, KCNQ1-CHO cells, orthogonal assay for KCNQ1 potentiator project, confirmation (AID 493184)). Details: automated patch clamp current, at 10 µM.
Method in brief: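 Material: KCNQ1-expressing CHO cells; doses: 10 µM final, single point; probe or stimulus: voltage step from -90 mV holding to +40 mV, 2,000 ms; signal: automated voltage clamp, amphotericin B perforated patch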

Potassium voltage-gated channel subfamily KQT member 1 (Homo sapiens), sequence (P51787 whole entry, looked up): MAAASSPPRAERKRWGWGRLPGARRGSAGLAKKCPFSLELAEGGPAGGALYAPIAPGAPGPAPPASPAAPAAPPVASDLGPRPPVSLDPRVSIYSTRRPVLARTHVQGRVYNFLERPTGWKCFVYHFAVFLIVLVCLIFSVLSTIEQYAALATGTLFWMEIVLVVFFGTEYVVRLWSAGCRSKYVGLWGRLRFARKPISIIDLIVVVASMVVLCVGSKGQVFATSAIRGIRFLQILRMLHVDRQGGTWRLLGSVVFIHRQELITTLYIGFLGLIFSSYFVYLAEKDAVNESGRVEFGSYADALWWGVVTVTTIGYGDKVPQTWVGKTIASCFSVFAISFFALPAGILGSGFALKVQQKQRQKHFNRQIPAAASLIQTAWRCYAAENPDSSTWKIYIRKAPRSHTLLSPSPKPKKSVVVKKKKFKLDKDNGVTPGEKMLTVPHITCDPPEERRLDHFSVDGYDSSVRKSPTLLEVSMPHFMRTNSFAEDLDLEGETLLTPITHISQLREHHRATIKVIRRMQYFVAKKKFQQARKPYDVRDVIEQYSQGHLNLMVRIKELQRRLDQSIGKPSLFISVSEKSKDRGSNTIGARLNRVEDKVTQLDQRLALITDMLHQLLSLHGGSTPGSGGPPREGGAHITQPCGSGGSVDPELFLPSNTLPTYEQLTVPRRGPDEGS

outcome, inactive:
Cc1cc(C)cc(OCC(O)Cn2nc(C)cc2C)c1 (centres undefined)
CCOc1ccc(C(=O)NC(=S)N(Cc2ccccc2)Cc2ccccc2)cc1
N#Cc1cn(CC(=O)NCC2CCCO2)c2ccccc12 (centres undefined)
O=C(Cn1c(=O)oc2ccccc21)N1CCN(c2ccc(N3CCOCC3)nn2)CC1
Cc1cc(C(c2cc(C)c(N)c(C)c2)c2ccco2)cc(C)c1N
COc1cccc(C(=O)NC(=S)Nc2ccc3c4c(cccc24)CC3)c1
COc1cc(CNCCN2CCOCC2)ccc1OCc1ccc(Cl)cc1Cl
CCCN(C(=O)c1cn(-c2ccccc2)nc1-c1ccc(OC)cc1)C1CCS(=O)(=O)C1 (centres undefined)
COc1cc(CN(C)CC2CCCN(CCc3cccc(C(F)(F)F)c3)C2)ccc1O (centres undefined)
OCCCCNCc1ccc(OCc2ccc(Cl)cc2Cl)cc1
Cc1ccc(NC(=O)CN(C)C(=O)CCOc2ccccc2C)cc1
O=C(NC(=S)N(CCCCO)C1CCCCC1)c1sc2ccccc2c1Cl
CCc1nnc(SCC(=O)Nc2nnc(C)s2)n1CC1CCCO1 (centres undefined)
Cc1csc(=O)n1CCC(=O)OCC(=O)NCc1ccc(F)cc1
S=C(N/N=C/c1ccccc1Cl)Nc1cccc(Cl)c1Cl
Cc1sc2ncnc(SCC(=O)c3ccc(O)cc3O)c2c1C
C/C(=N/NC(=O)c1ccc(Br)o1)c1ccc(C)o1
Cc1cccc(NC(=S)NC(=O)c2cc(-c3ccccc3)nc3ccccc23)c1
O=c1c2cccnc2n(-c2ccccc2)n1Cc1ccc(Cl)cc1
CC(C)n1cc(NC(=O)c2cc(-c3ccccc3)on2)cn1
COc1cccc2sc(N(CCCN(C)C)C(=O)CCS(=O)(=O)c3ccccc3)nc12
CCCCNC(=S)NNC(=O)c1nn(C)c(C)c1Cl
CC(C)c1nc2n[nH]c(N)c2c2c1CCCC2
Cn1ncc2c(O/N=C(\N)c3ccc(C(C)(C)C)cc3)ncnc21
COC(=O)c1c(N)sc2c1CCN(c1ncc(C(F)(F)F)cc1Cl)C2
O=C(NC(=S)N1CCc2ccccc21)c1ccccc1Br
O=C1CCC/C(=N\NC(=O)c2ccc(COc3cccc4cccnc34)cc2)C1
Cc1ccc(-c2ccc(=O)n(Cc3cccc(Br)c3)n2)cc1
O=c1cc(-c2c(F)c(F)c(F)c(F)c2F)oc2ccccc12
CN(CC(=O)NCCc1ccc(F)cc1)Cc1cccc(Cl)c1
Cc1ccc(-c2csc(=S)[nH]2)cc1
COc1ccccc1C(=O)NNC(=O)C(=O)Nc1ccc(C)c(Cl)c1
CCCCOc1ccc(C(=O)Oc2ccc(C)nc2)cc1
C[C@@H](NC(=O)[C@@H]1Cc2ccccc2CN1)C(=O)NC1CCCC1
Cc1ccc(-c2ccnc(=S)[nH]2)cc1
CC1CCCN(c2ccc(C(=O)NCc3ccccc3)cn2)C1 (centres undefined)
CCOC(=O)Cc1csc(NC(=O)CSc2nnnn2-c2ccc(C)cc2C)n1
COc1ccc(C(=O)NC(=S)N2CCC(C)CC2)cc1Br
O=C(NC(=S)Nc1cccc(Cl)c1N1CCCCC1)c1ccco1
